# Reference: ChEMBL document CHEMBL4765360, “Design, synthesis and biological evaluation of novel potent STAT3 inhibitors based on BBI608 for cancer therapy” (Eur J Med Chem, 2020)
# Active and inactive are the calls of the source. No cut-off for these calls is given here.
# How the values were obtained:
# MDA-MB-231 [1] = assay: Induction of cell cycle arrest in human MDA-MB-231 cells assessed as G0/G1 phase accumulation at 1 uM incubated for 24 hrs by PI staining based flow cytometry analysis (reference value: 57.99 %); assay type: functional
# [2] = Toxicity in BALB/c mouse xenografted with human MDA-MB-231 cells assessed as effect on body weight loss at 5 to 10 mg/kg, ip administered once daily for 21 days and measured for 21 days; assay type: organism-based; details: in vivo, 504 h, dose 5-10 mg/kg/day, time 21 day
# How it was run: (§1)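 Female BALB/c nude mice, 5 weeks old (16–18 g), were given 5×10^6 MDA-MB-231 cells subcutaneously. At ~50 mm³, mice were randomized to three groups (n=6): vehicle, 5 or 10 mg/kg i.p. daily for 21 days. Tumor volume (length×width²/2) was measured every 3 days and body weight recorded. Tumors were excised and weighed at the end. TGI derived versus control; mean ± SEM.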
# MDA-MB-231 [3] = assay: Induction of apoptosis in human MDA-MB-231 cells assessed as viable cells at 1 uM incubated for 24 hrs by annexin V-FITC and PI staining based flow cytometry analysis (reference value: 93.37 %); assay type: functional; details: read-out: Activity
# MDA-MB-231 [4] = assay: Induction of apoptosis in human MDA-MB-231 cells assessed as early apoptotic cells at 4 uM incubated for 24 hrs by annexin V-FITC and PI staining based flow cytometry analysis (reference value: 2.69 %); assay type: functional
# MDA-MB-231 [5] = assay: Induction of apoptosis in human MDA-MB-231 cells assessed as necrotic cells at 4 uM incubated for 24 hrs by annexin V-FITC and PI staining based flow cytometry analysis (reference value: 0.23 %); assay type: functional
# MDA-MB-231 [6] = assay: Induction of apoptosis in human MDA-MB-231 cells assessed as necrotic cells at 1 uM incubated for 24 hrs by annexin V-FITC and PI staining based flow cytometry analysis (reference value: 0.23 %); assay type: functional
# [7] = biological target: T1, Signal transducer and activator of transcription 3 (Homo sapiens, UniProt P40763); assay: Inhibition of STAT3 in human MDA-MB-231 cells assessed as reduction in STAT3 Y705 phosphorylation incubated for 24 hrs by Western blot analysis; assay type: cell-based; details: dose 0.75-3 µM
# T1 sequence (P40763 whole entry): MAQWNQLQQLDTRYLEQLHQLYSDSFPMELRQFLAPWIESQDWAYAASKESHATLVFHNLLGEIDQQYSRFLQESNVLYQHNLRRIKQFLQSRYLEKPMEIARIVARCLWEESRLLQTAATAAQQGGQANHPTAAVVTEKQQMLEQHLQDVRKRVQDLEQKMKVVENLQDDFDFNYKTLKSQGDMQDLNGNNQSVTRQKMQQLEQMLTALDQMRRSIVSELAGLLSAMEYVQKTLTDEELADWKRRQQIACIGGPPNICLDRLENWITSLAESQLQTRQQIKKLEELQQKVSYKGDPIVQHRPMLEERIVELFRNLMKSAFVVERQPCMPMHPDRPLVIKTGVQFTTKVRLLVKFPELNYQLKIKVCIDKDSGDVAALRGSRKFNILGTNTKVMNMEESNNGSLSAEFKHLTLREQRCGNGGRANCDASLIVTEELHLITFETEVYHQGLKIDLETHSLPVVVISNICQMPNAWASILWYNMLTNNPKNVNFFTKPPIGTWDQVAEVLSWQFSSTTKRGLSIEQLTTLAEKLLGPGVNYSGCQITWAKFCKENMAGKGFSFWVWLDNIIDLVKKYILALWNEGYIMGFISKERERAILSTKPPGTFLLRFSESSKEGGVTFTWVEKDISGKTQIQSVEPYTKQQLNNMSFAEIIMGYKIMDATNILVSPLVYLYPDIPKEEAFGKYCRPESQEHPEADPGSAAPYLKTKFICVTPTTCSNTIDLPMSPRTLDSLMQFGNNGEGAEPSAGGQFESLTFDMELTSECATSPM
# How it was run: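 MDA-MB-231 cells treated with a range of concentrations for 24 h. RIPA lysates with PMSF, 40 µg protein/lane, on 10% SDS-PAGE, then PVDF. Blocked in 5% milk/TBST for 2 h. Primary antibodies to STAT3, p-STAT3(Y705), STAT1, p-STAT1(Y701), c-Myc and Cyclin D1 overnight at 4 °C; GAPDH as loading control. HRP secondary for 1 h; ECL detection.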
# MDA-MB-231 [8] = assay: Induction of apoptosis in human MDA-MB-231 cells incubated for 24 hrs by annexin V-FITC and PI staining based flow cytometry analysis; assay type: functional, cell-based; details: dose 1-4 µM
# MDA-MB-231 [9] = assay: Antitumor activity against human MDA-MB-231 cells xenografted in BALB/c mouse assessed as reduction in tumor growth at 10 mg/kg, ip administered once daily for 21 days and measured on day 21 relative to control; assay type: functional; details: MDA-MB-231, ip, 504 h, time 21 day, read-out: TGI; how it was run: as §1
# MDA-MB-231 [10] = assay: Induction of cell cycle arrest in human MDA-MB-231 cells assessed as S phase accumulation at 4 uM incubated for 24 hrs by PI staining based flow cytometry analysis (reference value: 26.21 %); assay type: functional
# MDA-MB-231 [11] = assay: Induction of apoptosis in human MDA-MB-231 cells assessed as early apoptotic cells at 2 uM incubated for 24 hrs by annexin V-FITC and PI staining based flow cytometry analysis (reference value: 2.69 %); assay type: functional
# MDA-MB-231 [12] = assay: Induction of cell cycle arrest in human MDA-MB-231 cells assessed as G2/M phase accumulation at 1 uM incubated for 24 hrs by PI staining based flow cytometry analysis (reference value: 15.80 %); assay type: functional
# MDA-MB-231 [13] = assay: Induction of cell cycle arrest in human MDA-MB-231 cells assessed as increase in S phase accumulation incubated for 24 hrs by PI staining based flow cytometry analysis; assay type: functional; details: dose 1-4 µM
# [14] = biological target: T1, Signal transducer and activator of transcription 3; assay: Inhibition of STAT3 in human MDA-MB-231 cells assessed as reduction in STAT3 Y705 phosphorylation in nucleus at 3 uM incubated for 24 hrs by immunofluorescence staining based fluorescence microscopy; assay type: subcellular
# How it was run: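 MDA-MB-231 cells at 1×10^4 per dish, adhered overnight, then exposed to 3.0 µM for 24 h. Fixed in 4% paraformaldehyde and permeabilized with 0.5% Triton X-100. Blocked in 5% BSA for 1 h. Anti-p-STAT3 primary overnight at 4 °C, then Alexa Fluor 546 anti-rabbit for 1 h at RT. Hoechst nuclear stain; imaged by fluorescence microscopy.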
# Mus musculus = assay: In vivo inhibition of STAT3 in BALB/c mouse xenografted with human MDA-MB-231 cells assessed as reduction in STAT3 Y705 phosphorylation in tumor tissue at 10 mg/kg, ip administered once daily for 21 days and measured on day 21 by immunofluorescent staining based fluorescence microscopy; assay type: functional, organism-based; details: dose 10.0 mg/kg/day, time 21.0 day
# How it was run: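 Tumors from the xenograft study (10 mg/kg i.p. daily, 21 days) were sectioned and fixed. Sections were stained with anti-p-STAT3 overnight at 4 °C, then Cy3 anti-rabbit secondary for 40 min at 37 °C. Nuclei stained with DAPI; imaged by fluorescence microscopy. Mean ± SEM, n=4.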
# MDA-MB-231 [15] = assay: Induction of cell cycle arrest in human MDA-MB-231 cells assessed as S phase accumulation at 1 uM incubated for 24 hrs by PI staining based flow cytometry analysis (reference value: 26.21 %); assay type: functional
smiles,measurement,setting,value
COc1ccc(NC2=CC(=O)c3cc(C(C)=O)oc3C2=O)cc1,Activity,MDA-MB-231 [1],49.42%
same,Activity,[2],Non-Toxic
same,viability at 1 µM,MDA-MB-231 [3],87.9%
same,Activity,MDA-MB-231 [4],10.25%
same,Activity,MDA-MB-231 [5],0.77%
same,Activity,MDA-MB-231 [6],0.41%
same,inhibition,[7],Dose-dependent effect
same,Activity,MDA-MB-231 [8],Dose-dependent effect
same,inhibition in vivo at 10 mg/kg/day,MDA-MB-231 [9],54.6%
same,Activity,MDA-MB-231 [10],57.09%
same,Activity,MDA-MB-231 [11],4.69%
same,Activity,MDA-MB-231 [12],16.27%
same,Activity,MDA-MB-231 [13],Dose-dependent effect
same,inhibition,[14],Active
same,inhibition,Mus musculus,Active
same,Activity,MDA-MB-231 [15],34.31%
